# Assay outcomes as filed in PubChem.
# T cruzi inh – blocks replication of Trypanosoma cruzi; T. cruzi beta-gal in NIH3T3, luminescence, 90 h; inhibition, % (no concentration beside the values); hit rate 1.4% among 300,000; AID 1885;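 active = mean inhibition across valid replicates above about 55%, limit read from the data; inconclusive = mean below that limit but half or more replicates reach it; inactive = mean below it, under half of replicates reach it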;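 also: signal also drops with host cell toxicity which is not excluded here; higher percent means less beta-gal luminescence so fewer parasites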
#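 Read-out: Parasite load inhibition, % | Test system: Mouse NIH/3T3 fibroblasts infected with β-gal-expressing T. cruzi Tulahuen C4 | Amount: 5,000 cells/well | Medium: DMEM, 2% fetal bovine serum | Signal: GalScreen β-gal luminescence, detergent lysis, 60 min | Timing: 3 h attach, ≥90 h co-culture | Also added: Tulahuen C4 trypomastigotes, 5000/well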
# HSF-1 act – increases HSF-1 driven luciferase reporter signal; activation, % at 9 µM; NIH3T3-HGL HSF-1 luciferase reporter, MG132, 8 h; 100% = twice DMSO control signal; hit rate 1.7% among 300,000;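 active = mean replicate activation of at least 50% with a set share of replicates each reaching 50%; inconclusive = only one of those two conditions met; inactive = mean below 50% and too few replicates reaching it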
# HSF1 inhib – HSF1 inhibition. hit rate 0.77% among 300,000. NIH3T3-HGL HSE-luciferase, MG132-induced, luminescence 8 h; active compounds read low. AID 2098. activity change, negative = inhibition, % at 7.5 µM (by protocol);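 active = more than half of replicate wells show activity change below -50%, luminescence cut by over half; inconclusive = some wells, but at most half, below -50%; inactive = no replicate well below -50%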;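 also: luciferase reports HSF-1 transcriptional activity via heat shock element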
# L major viab – inhibitors of Leishmania major promastigote growth | Leishmania major promastigotes, resazurin fluorescence viability | inhibition, % at 10 µM | hit rate 9% among 200,000 | AID 1063; in the data active = inhibition above about 50%;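 also: promastigotes grown with compound for 44 hours at 28 °C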
# Hsp70 activator – transcriptional activators of Hsp70. hit rate 0.04% among 200,000. HeLa Hsp70 promoter luciferase reporter, luminescence; scaled: vehicle 0, proteasome-inhibitor control 100%. activation, % at 10 µM;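 active = activation above the mean across all tested compounds plus 3 SD, cutoff set per campaign, cut at about 5.5% in these data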
# Lmaj promast 1uM – L. major promastigote growth inhibition, 1 uM repeat; resazurin fluorescence, 48 h; shares compounds with L major viab; hit rate 13% among 1,100; inhibition, % at 1 µM;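 active = inhibition above about 50% in both repeat tests, limit read from the data; inconclusive = one repeat under the set limit, the other over it; inactive = both repeats under the set limit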
# Hits are given with their value; n = inactive; u = inconclusive; x = not tested or not shown. Only a selection was taken, and hits are over-represented in it overall.
SMILES,T cruzi inh,HSF-1 act,HSF1 inhib,L major viab,Hsp70 activator,Lmaj promast 1uM
COc1cccc(N2CCN(C(=O)c3ccc(N4C(=O)NC5CC4(C)Oc4ccccc45)cc3)CC2)c1 (stereo not given),n,n,n,73,n,n
O=C(COc1ccccc1Br)N1CCN(C(=O)c2ccco2)CC1,n,n,n,x,x,x
O=c1ccsn1Cc1ccccc1,67,n,n,101,n,n
Cc1ccccc1N(CC(=O)Nc1ccc(S(=O)(=O)N2CCOCC2)cc1)S(C)(=O)=O,n,n,n,n,n,x
Cc1oc(-c2cccc(Cl)c2)nc1CS(=O)(=O)CC(=O)NCCN1CCOCC1,n,n,n,x,x,x
CCCC1COC(Cn2cncn2)(c2ccc(C)cc2)O1 (stereo not given),u,n,n,55,n,n
Cc1nnc(Nc2ccccn2)c2ccccc12,n,n,n,70,n,90
FC(F)(F)C(F)(F)c1nnc2ccc(-n3ccnc3)nn12,n,n,n,n,n,x
Cc1sc2nc(CN(Cc3cccs3)C(=O)NC3CCCCC3)[nH]c(=O)c2c1C,n,n,n,53,n,n
CCCNC(=O)NC(=O)CN1CCCC1c1ccc2c(c1)OCCO2 (stereo not given),n,n,n,x,x,x
Clc1ccc2[nH]cc(-c3nnnn3-c3ccc4ccccc4c3)c2c1,69,n,n,99,n,86
CCOC(=O)COc1ccc(/C=C2/SC(=Nc3ccccc3)N(Cc3cccnc3)C2=O)cc1OC,n,64,n,60,n,n
O=[N+]([O-])c1ccccc1CNC1CCCc2ccccc21 (stereo not given),n,n,n,n,n,x
c1ccc2c(CSCCc3ccncc3)cccc2c1,n,n,n,99,n,n
COc1cccc(C(=O)CC(C#N)c2ccc(F)cc2)c1 (stereo not given),n,n,n,x,x,x
N#CC1=C(Nc2ccccc2)SC=C(c2ccc(Cl)c(Cl)c2)N=C1N1CCOCC1,n,n,n,100,n,n
CC1(C)OC(=O)N(c2ccccc2)C12C=Cc1c(ccc3ccccc13)O2 (stereo not given),n,n,n,83,n,n
c1ccc(-c2nc(-c3cccs3)[nH]c2-c2ccccc2)cc1,n,n,n,53,n,n
O=C(Nc1cccc(Cl)c1)c1cccnn1,n,n,n,x,x,x
COc1cccc2sc(NNC(=O)COc3ccccc3)nc12,n,n,n,n,n,x
CNC(=S)/N=C/NOCc1ccc(Cl)cc1Cl,74,n,n,58,n,n
CC(=O)OC1CC(c2cc(C(C)(C)C)c(O)c(C(C)(C)C)c2)=NO1 (stereo not given),n,n,n,x,x,x
O=C(CSc1nnc(CNC(=O)c2c(F)cccc2F)o1)NCc1ccco1,n,n,n,x,x,x
N#Cc1cc(Oc2cccc3cccnc23)c(-n2nnc3ccccc32)cc1C#N,57,211,n,69,n,n
Cc1cc(OCC(=O)NCCO)cc(C)c1Cl,n,n,n,n,n,x
SMILES,T cruzi inh,HSF-1 act,HSF1 inhib,L major viab,Hsp70 activator,Lmaj promast 1uM
Cc1csc(/N=C/c2ccc([N+](=O)[O-])cc2)n1,x,x,x,52,n,n
FC(F)(F)c1cccc(OCC2CNC(=S)O2)c1 (stereo not given),n,n,n,x,x,x
CN(C)S(=O)(=O)NCC1CCCN(Cc2ccc(-c3ccccc3)cc2)C1 (stereo not given),n,n,n,x,x,x
Cc1ccc(OCC(=O)NC2CCS(=O)(=O)C2)c([N+](=O)[O-])n1 (stereo not given),n,n,n,x,x,x
FC(F)(F)c1ccc2c(c1)C1C=CCC1C(c1ccncc1)N2 (stereo not given),n,n,n,88,n,n
Cc1nn(C(C)(C)C)c(OC(=O)C2CCCC2)c1S(=O)(=O)c1ccccc1,n,n,n,62,n,n
CN(C)CCCN(C(=O)c1ccc([N+](=O)[O-])s1)c1nc2cc3c(cc2s1)OCCO3,n,n,n,x,x,x
Cc1ccc(/C=C2/Sc3ccccc3N(CC(=O)NCC3CCCO3)C2=O)cc1 (stereo not given),n,n,n,x,x,x
COc1cc(C(=O)N(Cc2cc3cc(C)ccc3[nH]c2=O)CC2CCCO2)cc(OC)c1OC (stereo not given),n,n,n,n,n,x
COc1ccc(C2C(=O)N(C3CCCCC3)CC(=O)N2Cc2ccc3c(c2)OCO3)cc1 (stereo not given),n,n,n,91,n,n
COc1ccc(OC)c(C(c2nnnn2C2CCCC2)N2CCc3ccccc3C2)c1 (stereo not given),n,n,n,88,n,n
c1ccc2c(c1)CCOC2CNCCCN1CCCCC1 (stereo not given),n,n,n,56,n,n
